34 molecules from PubChem BioAssay AID1257 (The Scripps Research Institute Molecular Screening Center, 2008) can be followed below.

The other results are listed elsewhere or left out. Unmarked numbers belong to inactive results. Activity calls are given as the source filed them.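 The calls were made as follows: active = mean inhibition of triplicate wells above the hit cutoff set in the primary screen (cut at about 17% in these data); inactive = the rest.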

Neuropeptide Y receptor type 2 (Homo sapiens), sequence (P49146 whole entry, looked up): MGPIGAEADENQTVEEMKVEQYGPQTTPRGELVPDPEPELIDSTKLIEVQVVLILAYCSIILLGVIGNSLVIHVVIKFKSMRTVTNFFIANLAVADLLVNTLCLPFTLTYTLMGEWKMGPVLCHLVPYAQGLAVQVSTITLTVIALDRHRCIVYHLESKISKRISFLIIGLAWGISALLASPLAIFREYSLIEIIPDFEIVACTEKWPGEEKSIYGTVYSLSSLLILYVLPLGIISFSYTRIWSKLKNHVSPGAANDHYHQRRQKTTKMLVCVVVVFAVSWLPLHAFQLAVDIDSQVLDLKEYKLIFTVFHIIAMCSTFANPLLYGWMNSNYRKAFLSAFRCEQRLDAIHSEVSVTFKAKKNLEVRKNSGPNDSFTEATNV

For the test, the target named is Neuropeptide Y receptor type 2 (Homo sapiens) (UniProt P49146). Description: NPY-Y2 receptor antagonists, retest of hits, confirmation, HEK293-CNG cells, membrane potential fluorescence, triplicate (AID 1257).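 Also: 0% = DMSO with NPY challenge and 100% = BIIE0246 high control.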 The conditions noted are these: HEK293 NPY-Y2 CNG channel, at 2.8 µM, active compounds read high. An outline of the steps:
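Material: HEK293 cells expressing NPY-Y2 receptor and CNG channel; Control set: BIIE0246 as high control, DMSO as low control; Measured by: membrane potential dye fluorescence; Also added: NPY 8 nM plus isoproterenol 1 µM, Ro 20-1724 25 µM; Doses: single nominal compound dose of 2.8 µM; Times: 60 min NPY incubation, room temperature.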
As to `N#Cc1ccc(N2Cc3ccccc3/C2=N/C(=O)Nc2ccc(Cl)cc2)cc1`, the inhibition (commonly the drop in the measured response relative to a control, in per cent) is 144% (active).

As to `COC(=O)c1ccc(CSc2nc3cc(Cl)ccc3o2)cc1`, the inhibition is 12.9%.

As to `Cc1ccc(S(=O)(=O)N(Cc2ccc(Cl)cc2)c2ccccc2C(=O)NCc2cccnc2)cc1`, the inhibition was 21.4% (active).

For the molecule `CC12CN(Cc3ccccc3)CC(C)(CN(Cc3ccccc3)C1)C2=NO`, the inhibition was 10.7%.

For `O=C(Oc1ccccc1)Oc1ccc2c(c1)oc(=O)c1ccccc12`, the inhibition was 6.38%.

As for `CCCc1nc(SCC(=O)Nc2ccccc2OC)c2c(=O)n(C)c(=O)n(C)c2n1`, the inhibition is 9.29%.

In the case of `C=CCNCCCCOc1ccccc1`, the inhibition is -1.34%.

Turning to `N#Cc1ccc(C(c2nnnn2CCc2ccccc2)N2CCCCCC2)cc1` (centres undefined), the inhibition was 7.32%.

`O=C(CC(O)(C(F)(F)F)C(F)(F)F)Nc1ccc(Cl)c(Cl)c1`: the inhibition was 8.21%.

Regarding `COc1ccc(NC(=O)/C(Cl)=C(/Cl)S(=O)Cc2ccc(C)cc2)cn1` (centres undefined), the inhibition is 60.8% (active).

`O=C1CC(c2cccc(Cl)c2)CC(O)=C1C=Nc1ccccc1` (centres undefined): the inhibition is 16.5%.

For `Cc1ccc(CCC(=O)Nc2ncc(Cc3cc(Cl)ccc3Cl)s2)o1`, the inhibition is 28.3% (active).

On to `O=S(=O)(Cc1cc(Sc2ccccc2)nc(-c2ccccc2)n1)c1ccccc1`, for which the inhibition was 7.19%.

For `Cc1ccccc1N1CCN(CCCOc2ccc3c(C)cc(=O)oc3c2)CC1`, the inhibition is 21.9% (active).

In the case of `Cc1ccc(C2=NN(C)c3nc4ccccc4n3C2)cc1`, the inhibition was 4.08%.

In the case of `CN(C)Cc1ccc(F)cc1Sc1cc(Cl)ccc1Cl`, the inhibition was 9.81%.

For the molecule `CCOc1ccc(C(O)Cn2c(=N)n(CCN3CCCCC3)c3ccccc32)cc1` (centres undefined), the inhibition was 14.8%.

Turning to `c1ccc(-c2cc3c(NCC4COc5ccccc5O4)ncnc3s2)cc1` (centres undefined), the inhibition was 15.2%.

Consider `Cc1cc(C)nc(-n2ncc3c2CC(c2ccc(C(C)C)cc2)CC3=O)n1` (centres undefined), for which the inhibition was 24.2% (active).

For the molecule `O=C(Nc1nnc(SCc2c(Cl)cccc2Cl)s1)C1CCCO1` (centres undefined), the inhibition is 15.9%.

Regarding `CCCCCNC(=O)Cc1ccc(OC)cc1`, the inhibition was -1.6%.

As for `COc1ccc(/C=C/C(=O)NC(=S)NN2CCCCC2c2cccnc2)cc1` (centres undefined), the inhibition is 63.5% (active).

Turning to `CCCCC(O)(CCCC)C(=O)NN(C(=O)CCl)c1ccccc1`, the inhibition is 6.12%.

As for `COc1ccc(-c2nc3ccccc3n2CCC(C)C)cc1OC`, the inhibition is 7.79%.

As to `COc1cccc(-c2ccc(C#N)c(SCC(=O)NCCc3ccc(Cl)cc3)n2)c1`, the inhibition was 23.6% (active).

For the molecule `Cc1cccc(OCC(O)Cn2c(=N)n(CCN3CCOCC3)c3ccccc32)c1` (centres undefined), the inhibition is 6.36%.

For the molecule `CCOc1ccc(S(=O)(=O)N/N=C(\C)c2ccc(Cl)c(Cl)c2Cl)cc1`, the inhibition was 16%.

As to `Cc1ccc(NC(=O)CN2CCC3(O)CCCCC3C2c2ccc3c(c2)OCO3)c(C)c1` (centres undefined), the inhibition is 7.05%.

Take `COc1ccc(/C(N)=N/OC(=O)CCCc2ccccc2)cc1`: the inhibition is 8.36%.

As for `Cc1ccccc1OC(=O)Cn1c(C(F)(F)F)nc2ccccc21`, the inhibition was 3.55%.

Regarding `Cc1cc(C(=O)OCC(=O)N2c3ccccc3NC(=O)C2(C)C)c(C)n1-c1ccccc1`, the inhibition was 17.1%.

With `N=c1n(Cc2ccc(Cl)cc2)c2ccccc2n1CC(O)c1ccco1` (centres undefined), the inhibition was 17.8% (active).

For `CCOC(=O)C(C)Sc1nc2ccccc2c(=O)n1CC1CCCCC1` (centres undefined), the inhibition is 8.48%.

In the case of `COc1ccc(-c2noc(COc3ccc(Cl)c(C)c3)n2)cc1`, the inhibition was 32.4% (active).
